Efflux pump inh: inhibitors of Candida efflux pumps in yeast, primary screen, S. cerevisiae, Nile Red, multiplex; S. cerevisiae Candida pump triplex; inhibition, % at 10 µM; 0.44% of 330,000 active; AID 485275, 2010;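 active means plate passing quality check with inhibition over a set limit, or well fluorescence over plate mean plus 4 SD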;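 further: Nile Red retained in pooled yeast measured as flow cytometry median fluorescence; 0% = buffer negative control and 100% = Enniatin B positive control; higher means more Nile Red kept so more efflux inhibition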
MC4R antag cAMP: MC4R antagonists of cAMP signaling, primary screen, cell-based, TR-FRET, antagonist arm of biased-ligand search; Melanocortin receptor 4 (Homo sapiens), P32245; MC4R-expressing cells, MTII-stimulated cAMP, LANCE TR-FRET; inhibition, % at 6.5 µM; 0.48% of 360,000 active; AID 540295, 2011;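 active means inhibition above its plate's cutoff, the mean of tested wells on that plate plus 3 SD, cut at about 29% in these data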;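 further: 0% = Melanotan II alone and 100% = Melanotan II plus saturating MCL0020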
Target sequence (P32245 whole entry, looked up): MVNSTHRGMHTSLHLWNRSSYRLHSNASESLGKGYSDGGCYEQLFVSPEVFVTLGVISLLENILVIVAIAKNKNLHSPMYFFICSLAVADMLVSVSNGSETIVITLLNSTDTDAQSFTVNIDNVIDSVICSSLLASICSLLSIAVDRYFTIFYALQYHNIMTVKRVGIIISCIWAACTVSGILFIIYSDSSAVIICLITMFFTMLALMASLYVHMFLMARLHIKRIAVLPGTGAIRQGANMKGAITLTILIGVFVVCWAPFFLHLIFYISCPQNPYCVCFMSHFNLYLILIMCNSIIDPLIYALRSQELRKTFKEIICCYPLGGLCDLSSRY
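material = U2OS cells stably expressing human melanocortin 4 receptor (MC4R) | also added = Melanotan II challenge | dosing = single nominal compound dose of 6.5 µM | detection = TR-FRET with Eu-cAMP and labeled anti-cAMP, 671 nm | replication = singlicate | timing = compound 30 min, challenge 1 h, detection 1 h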
TAG inh: inhibitors of triacylglycerol accumulation, primary screen, cell-based, uHTS, fluorescence, H9c2; H9c2 cells, Nile Red lipid (TAG) fluorescence; cells loaded with 200 µM oleic acid; inhibition, % at 12.5 µM; 0.66% of 230,000 active;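 active means pattern-corrected inhibition of lipid staining of at least 50% with the nuclear-stain viability signal not falling by more than 50%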;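 further: 0% = DMSO wells and 100% = triacsin C control wells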
GalR3 antag: GalR3 antagonists in HEK293 cells, primary screen, cell-based, fluorescence readout | Galanin receptor type 3 (Homo sapiens), O60755 | HEK293 GalR3-CNG cAMP membrane potential fluorescence; galR3 body fused to GalR1 C-terminus | inhibition, % at 3 µM | 0.44% of 360,000 active;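 active means inhibition above the screen-wide average plus 3 SD, cut at about 13% in these data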;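 further: forskolin and galanin both at EC90 stimulate the cells; cAMP rise reported by CNG channel membrane potential dye signal; 0% = forskolin plus galanin with DMSO and 100% = forskolin alone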
Target sequence (O60755 1-299 limits assumed): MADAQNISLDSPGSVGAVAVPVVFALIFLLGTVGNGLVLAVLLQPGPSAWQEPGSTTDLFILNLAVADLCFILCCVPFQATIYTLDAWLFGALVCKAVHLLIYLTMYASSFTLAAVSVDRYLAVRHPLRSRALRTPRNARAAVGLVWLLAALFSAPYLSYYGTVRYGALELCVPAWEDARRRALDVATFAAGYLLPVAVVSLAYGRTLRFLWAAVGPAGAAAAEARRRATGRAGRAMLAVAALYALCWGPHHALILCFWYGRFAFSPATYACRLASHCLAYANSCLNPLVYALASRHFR
MC4R ag barr: MC4R agonists recruiting beta-arrestin, primary screen, cell-based, luminescence, agonist arm of biased-ligand search | U2OS MC4R beta-arrestin complementation; percent of melanotan II response, DMSO zero | activation, % at 8.9 µM | 0.98% of 360,000 active;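 active means activation above a per-plate cutoff, the mean activation of sample wells on that plate plus 3 SD, cut at about 8% in these data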
Calb FLC: C. albicans growth inhibition with fluconazole, primary screen, CaCi-2 strain, Alamar Blue fluorescence; C. albicans CaCi-2 (fluconazole-resistant clinical isolate) + fluconazole, 48 h; AID 1979, 2009; 0.57% of 300,000 active; growth inhibition, % (no concentration beside the values);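 active means growth inhibition above about 58% in most replicates, limit read from the data, passing the limit was not always enough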;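 further: all wells also contain fluconazole at 8 µg/ml as a sub-toxic cotreatment; 0% = median of DMSO wells and 100% = median of geldanamycin control wells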
Starred values were filed as active, the others as inactive; ? = inconclusive; . = no result shown. Most compounds without a hit are left out; they make up all but 2.9% or so of the library.

SMILES | Efflux pump inh | MC4R antag cAMP | TAG inh | GalR3 antag | MC4R ag barr | Calb FLC
O=C(NCc1ccccn1)c1ccc(NS(=O)(=O)c2cccc(Cl)c2)cc1 | 0.0 | -4.1 | -1.6 | 0.6 | -2.8 | 7.9
COc1ccc(/C=c2\sc3nc(=O)c(C)nn3c2=O)c(OC)c1 | 0.0 | 7.6 | -5.7 | 2.4 | -3.8 | 6.8
Cc1cc(NC(=O)CCC(=O)N(CCc2ccccc2)C(C(=O)NC2CCCC2)c2ccco2)no1 (configuration not stated) | 0.1 | 1.5 | 21.6 | -2.5 | 0.0 | -25.5
O=C(Nc1nnc(C2=COCCO2)o1)c1cccc([N+](=O)[O-])c1 | 0.1 | 3.8 | 3.2 | -1.6 | -1.1 | 0.9
COc1ccc(C(=O)N(CN2CCCC2=O)c2ccc(C)cc2)cc1 | 0.0 | 1.8 | 3.7 | -6.7 | -1.1 | 103.1*
C=C(C)Cn1c(-c2ccccc2)nc2ccccc21 | 0.2 | -0.1 | -5.6 | -2.9 | -0.4 | 19.3
C#CCn1c(=NC(=O)c2ccc(S(=O)(=O)N3CCc4ccccc4C3)cc2)sc2cc(S(N)(=O)=O)ccc21 | -0.3 | -4.8 | . | . | 9.2* | -6.4
O=C(NC1CCCc2c1cnn2-c1cc(F)cc(F)c1)c1ccccn1 (configuration not stated) | 5.3* | 16.3 | 9.3 | -0.1 | -4.0 | 12.4
CCCCCc1cc(=O)oc2c(C(CCN3CCCC(C)C3)c3ccc4c(c3)OCO4)c(OC)cc(OC)c12 (configuration not stated) | 0.2 | 5.0 | 78.0* | 0.9 | -0.8 | -3.4
COc1cccc(/C=N/NC(=O)c2nc(-c3ccccc3)cc(-c3ccccc3)n2)c1O | 0.1 | 9.2 | 33.8 | -4.6 | -0.6 | 113.7*
CCCCCCc1c(C)nc(-n2[nH]c(C)c(CCO)c2=O)[nH]c1=O | -0.1 | 27.1 | . | -6.5 | -5.3 | 93.1*
COc1ccc([N+](=O)[O-])cc1NCC(=O)Nc1cccc(S(=O)(=O)N2CCCC2)c1 | . | 5.9 | -28.6 | -5.2 | -4.0 | .
COc1ccc(O)c(C(=O)CC(=O)c2ccccc2)c1 | 0.4 | . | . | . | . | 13.7
COc1ccc(-c2cc(C(=O)Nc3cc(C)n(Cc4ccc(Cl)cc4)n3)no2)cc1OC | 0.0 | 5.8 | . | . | 24.3* | ?
C#CCOCCOCCOCCNc1nc(N2CCN(C(=O)CCCCCCCCCCNC(=O)Cn3cc(C[C@@H](C)O)nn3)CC2)nc(N2CCN(C(=O)CCCCCCCCCCNC(=O)[C@H](CCCCN)n3cc(CCCC(=O)O)nn3)CC2)n1 | 0.3 | 3.0 | -17.6 | -5.3 | 1.1 | .
Cc1ccc(C(=O)c2ccccc2C(=O)OCC(=O)N2C(C)CCCC2C)cc1 (configuration not stated) | 0.6 | -6.2 | 7.4 | -6.1 | -2.5 | .
Cc1ccccc1C1=NC(C(F)(F)F)(C(F)(F)F)c2c(n(C)c(=O)n(C)c2=O)N1 | 0.0 | -8.6 | . | 3.0 | -1.3 | -0.1
COc1cc(CCC(N)c2cccc(O)c2)cc(OC)c1OC (configuration not stated) | . | -3.1 | 13.7 | -4.7 | -1.3 | .
COc1cc(OC)c2cc(C(=O)N/N=C/c3cccc(OC)c3O)[nH]c2c1 | 0.0 | -3.4 | 54.8* | -3.8 | 0.5 | 1.9
CC(O)(c1cccc(F)c1)c1nc(-c2cccc3cccnc23)cs1 (configuration not stated) | . | 4.0 | -3.8 | -5.6 | 0.8 | .
CCCCCCCCCCCC1=C(O)C(=O)C=C(O)C1=O | -0.4 | 18.1 | . | . | 16.2* | 92.3*
CCCc1nc2cc(C)c(Br)c(C)n2c1Cc1ccccc1OC | . | . | . | -7.6 | . | .
O=C(NCc1ccc(F)cc1)C(c1ccccc1)N(CC1CCCO1)C(=O)Cn1nnc2ccccc21 (configuration not stated) | -0.3 | 0.2 | -22.7 | -5.4 | -1.8 | 91.6*
COC(=O)[C@@]12C[C@@H](CC(=O)NCCCCc3ccccc3)C(=O)N(Cc3ccco3)C1=CCC(C)(C)C2 | . | . | . | -7.8 | . | .
COc1ccc(/C=C/C(=O)Nc2cc(C)nn2-c2nc3ccccc3n2Cc2cccc([N+](=O)[O-])c2)cc1 | 0.0 | -2.3 | . | -11.2 | 8.6* | -5.5
SMILES | Efflux pump inh | MC4R antag cAMP | TAG inh | GalR3 antag | MC4R ag barr | Calb FLC
OC(CNC1CCCCCC1)COc1cccc2ccccc12 (configuration not stated) | -0.4 | 2.4 | . | -14.3 | 0.3 | -6.6
CCc1ccc(C(C)NC(=O)c2ccc3c(c2)OCO3)cc1 (configuration not stated) | -1.3 | -6.8 | 15.6 | -5.9 | -1.5 | -5.2
CC(=NNc1nc2ccccc2s1)c1ccncn1 | . | 0.9 | 63.7* | -2.5 | -2.6 | .
Cc1ccc(-c2nc3ccccc3o2)cc1NC(=S)NC(=O)c1cccs1 | -0.1 | 12.6 | . | -2.1 | 22.8* | 5.7
COc1ccc(C=NNC(=S)NN=Cc2ccc(OC)c(OC)c2)cc1OC | . | -4.7 | 10.1 | 15.8* | -2.0 | .
O=c1c2c3c(sc2nc(NCCO)n1-c1ccccc1)CCCC3 | 0.1 | 17.8 | . | -6.8 | -0.9 | 1.9
CSc1ccccc1NC(=O)Nc1cccc(Cl)c1C | -0.1 | -7.1 | 2.6 | 0.7 | 2.7 | 3.2
Brc1ccc2nc(-c3ccco3)c(CC3CCCCC3)n2c1 | . | . | . | -3.0 | . | .
Cc1cc(C(=O)NNc2ccc(Cl)cc2)no1 | 0.0 | -0.7 | -15.9 | -4.7 | -1.6 | 102.6*
c1cnc2c(c1)ccc1cccnc12 | -0.1 | 6.2 | -2.7 | 3.2 | -2.6 | 109.8*
C/C(=N\Nc1ncc(Cl)cc1Cl)c1ccccn1 | . | 5.5 | -23.6 | . | -3.4 | 98.4*
CCOc1ccc(/C=C/C(=O)Nc2ccc(OC)cc2[N+](=O)[O-])cc1 | -0.1 | -8.8 | 6.2 | -2.9 | 34.3* | -14.1
COC(=O)[C@]12C[C@H](CC(=O)N3CCCC3)C(=O)N(Cc3ccc4c(c3)OCO4)C1=C[C@H](C(C)(C)C)O[C@@H]2C | . | . | . | -6.4 | . | .
COc1ccc(-c2nn(-c3ccccc3)cc2/C=C/C(=O)O)cc1[N+](=O)[O-] | 0.0 | -31.0 | 2.1 | -1.9 | -0.8 | 18.6
Cc1ccc(S(=O)(=O)c2ccc([N+](=O)[O-])o2)cc1 | . | 88.4* | 76.7* | 9.0 | -3.2 | .
COc1ccccc1C(C[N+](=O)[O-])c1c(N)n(C)c(=O)n(C)c1=O (configuration not stated) | 0.0 | -11.2 | 52.5* | 3.0 | 1.9 | 39.4*
CN(C)c1ccc(NC(=S)Nc2ccc3c(c2)c(=O)n(C)n3-c2ccc(C(C)(C)C)cc2)cc1 | . | -4.0 | 46.4 | -4.7 | -1.1 | .

Screening results deposited in PubChem by several laboratories.
